# Screening data: PubChem BioAssay, Johns Hopkins Ion Channel Center
# Only some compounds are listed: those with a hit (about 3.5% of all), similar ones and a draw of the others.
# RGS4 act: RGS4 potentiators or activators, primary screen, cell-based, HEK293 M3R inducible RGS4, calcium flux | carbachol calcium flux Fluo4; stronger effect = lower value | B-score at 10 µM | hit rate 0.92% among 310,000;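 active = B-score of the integrated calcium signal more than 4 SD below the library mean, with starting fluorescence not abnormally high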;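 also: negative B-score means reduced calcium response which marks RGS4 activation or potentiation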
#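 Also added: carbachol at ECmax as muscarinic agonist stimulus; Assay system: HEK293 cells with stable M3R and inducible RGS4; Timing: overnight RGS4 induction, 30 min dye load 37 °C, 20 min compound RT; Measured by: Fluo4-AM (2 µM) calcium-flux fluorescence, kinetic read.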
# MrgX1 PAM: positive allosteric modulators of MrgX1, primary screen, HEK293 cells, Fluo-4 calcium flux; Mas-related G-protein coupled receptor member X1 (Homo sapiens), Q96LB2; hit rate 0.63% among 310,000; B-score at 10 µM; FDSS; stronger effect = higher value; AID 588675, 2011;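 active = plate-corrected calcium response at least 3 library SD above typical, normal starting fluorescence, not activating the receptor alone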;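 also: compound read alongside a low EC10 to EC30 dose of BAM8-22 agonist; peak minus trough fluorescence over baseline measured at the second addition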
# Target sequence (Q96LB2 whole entry, looked up): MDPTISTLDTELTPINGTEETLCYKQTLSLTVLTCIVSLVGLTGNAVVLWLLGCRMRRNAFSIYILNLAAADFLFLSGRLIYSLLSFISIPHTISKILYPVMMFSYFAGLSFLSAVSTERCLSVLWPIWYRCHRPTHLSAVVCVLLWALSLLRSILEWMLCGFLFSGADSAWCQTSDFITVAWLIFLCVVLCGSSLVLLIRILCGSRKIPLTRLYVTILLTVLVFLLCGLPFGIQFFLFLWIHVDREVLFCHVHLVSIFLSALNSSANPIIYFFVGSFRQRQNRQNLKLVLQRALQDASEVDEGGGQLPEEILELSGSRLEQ
# RGS4 block: RGS4 inhibitors, primary screen, cell-based, HEK293 M3R inducible RGS4, calcium flux | Regulator of G-protein signaling 4 (Homo sapiens), P49798 | Fluo-4 calcium flux; stronger effect = higher value; triggered by carbachol at its EC20 | B-score at 10 µM | hit rate 0.45% among 310,000;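 active = B-score, a plate-corrected calcium signal, over three deviations above library mean, with baseline fluorescence within five deviations of library mean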;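 also: RGS4 expression induced by doxycycline in cells with stable M3 receptor; B-score is computed from the integrated fluorescence ratio over baseline after carbachol; higher B-score means a larger calcium signal and so more RGS4 inhibition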
# Target sequence (P49798 whole entry, looked up): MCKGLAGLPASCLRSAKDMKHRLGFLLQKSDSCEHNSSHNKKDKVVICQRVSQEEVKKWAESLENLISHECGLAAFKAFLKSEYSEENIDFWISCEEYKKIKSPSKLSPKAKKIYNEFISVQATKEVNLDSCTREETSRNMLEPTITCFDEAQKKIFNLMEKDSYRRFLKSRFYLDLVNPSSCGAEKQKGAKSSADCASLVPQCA
# MrgX1 agonist: agonists of human MrgX1 receptor, primary screen, HEK293 cells, Fluo-4 calcium flux; Mas-related G-protein coupled receptor member X1 (Homo sapiens), Q96LB2; Fluo-4 calcium fluorescence, agonist mode; stronger effect = higher value; B-score at 10 µM; hit rate 0.44% among 310,000;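 active = calcium response B-score plate-corrected fluorescence ratio at least 3 library SD, with starting fluorescence B-score inside 5 SD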
#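 System – MrgX1-expressing HEK293 cells · Incubation – cells plated overnight, dye loaded 0.5 h 37 °C, 0.5 h room temperature · Technique – kinetic Fluo-4 NW fluorescence of intracellular calcium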
# MrgX1 antagonist: antagonists of human MrgX1 receptor, primary screen, HEK293 cells, Fluo-4 calcium flux | Mas-related G-protein coupled receptor member X1 (Homo sapiens), Q96LB2 | BAM8-22 antagonism; stronger effect = lower value | B-score at 10 µM | hit rate 1.3% among 310,000;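 active = calcium-response B-score plate-corrected more than 3 library SD below zero, starting fluorescence within 5 deviations, no agonist response on first addition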;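 also: peak minus trough fluorescence over baseline after final BAM8-22 challenge near maximal dose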
# Numbers stand for hits; i = inactive; nt = no result given.
SMILES,RGS4 act,MrgX1 PAM,RGS4 block,MrgX1 agonist,MrgX1 antagonist
C/C(=C\C(=O)c1ccc(Cl)s1)N(C)C,i,9.2,i,i,i
COc1cc(/C=C2\C(=N)N3N=C(S(C)(=O)=O)SC3=NC2=O)cc(OC)c1OCCOc1ccc(C)cc1,i,i,i,i,i
COc1cccc(N2CCc3c(C)nc4ccc(Cl)cc4c32)c1,-7.5,i,i,i,i
CCC(C)NC(=O)c1ccc(CN2CCc3ccccc3C2)cc1 (stereo not drawn),-7.5,i,i,i,i
CCCSc1nnc(NC(=O)c2sc3nc(-c4cccs4)ccc3c2N)s1,i,i,i,38,i
COc1ccc2[nH]c3c(c2c1)CCNC3c1ccc([N+](=O)[O-])o1 (stereo not drawn),i,i,i,i,-5.6
O=C(NCCc1ccccc1)c1ccc2c(=O)[nH]c3c(C(=O)NCC4CCCO4)sc(=S)n3c2c1 (stereo not drawn),i,i,i,i,i
C/C(=N\NC(=O)c1cccc(Cl)c1)C1C(=O)c2ccccc2C1=O,i,18,i,i,i
Cc1cc[n+](-c2[nH]c(=O)sc2/C=N/NC([S-])=Nc2ccccc2)cc1,i,i,i,i,i
Cc1cc2ncn(-c3ncccc3[N+](=O)[O-])c2cc1C,i,i,i,27,i
Cc1ccc(C)c(NC(=O)COC(=O)CCC(=O)c2cccs2)c1,i,i,i,i,i
O=C(CCNS(=O)(=O)c1ccccc1)N1CCCCCC1,-7.1,i,i,i,i
O=Cc1cc2ccccc2nc1SCCCF,i,i,i,i,-5.83
CCC(C)c1ccc(C(C)NC(=S)NC2CCCCC2)cc1 (stereo not drawn),-8.41,i,i,i,i
O=S(=O)(CCSc1ccc(C(F)(F)F)cn1)c1ccc(Cl)cc1,i,i,i,i,i
Fc1ccc(-c2nc3c(-c4ccc(Cl)cc4)cnn3cc2CCN2CCOCC2)cc1,i,i,i,i,i
CCOc1cc(N2CCOCC2)c(OCC)cc1NC(=O)c1c(-c2ccccc2Cl)noc1C,i,i,i,i,i
O=C(COC(=O)/C=C/c1ccccc1)NCC1CCCO1 (stereo not drawn),i,9.8,i,i,i
NC(=O)C1CC(=O)N(CCc2ccc(F)cc2)C1 (stereo not drawn),i,i,i,i,i
CCCCc1c(C(=O)O)cc(OC)cc1C(=O)O,i,i,i,i,i
Cc1nnc(SCc2cc(=O)[nH]c(/N=C(\N)Nc3ccccc3Sc3ccccc3)n2)s1,-7.4,i,i,i,i
O=C(COc1coc(CN2CCCc3ccccc32)cc1=O)Nc1ccccc1,i,i,i,i,i
CC1=CC(=O)c2c(O)ccc(O)c2C1=O,nt,i,nt,i,i
Cc1cc(NC(=O)CCC(=O)N(Cc2ccco2)C2(C(=O)NC3CCCCC3)CCCCC2)no1,i,i,i,i,i
CCOc1ccc(S(=O)(=O)N2CCN(Cc3ccc4c(c3)OCO4)CC2)cc1Cl,i,i,i,i,i
SMILES,RGS4 act,MrgX1 PAM,RGS4 block,MrgX1 agonist,MrgX1 antagonist
Cc1ccc(C2=CC(C)(c3ccc(C)cc3)Nc3nc(C(F)(F)F)nn32)cc1 (stereo not drawn),-7,i,i,i,i
CC1=C(SCCC#N)S/C(=C2\SC(C)=C(SCCC#N)S2)S1,i,i,i,i,-5.25
CCCN(CCC)S(=O)(=O)c1ccc(C(=O)OCCN2C(=O)c3cccc4c(N5CCOCC5)ccc(c34)C2=O)cc1,-8.7,i,i,i,i
CCN(C(=O)COC(=O)c1cc(-c2ccccc2)nc2ccc(Br)cc12)C1CCS(=O)(=O)C1 (stereo not drawn),i,i,i,i,i
COc1ccc(S(=O)(=O)NCC(=O)Nc2cccc(C)c2C)cc1OC,i,i,i,i,i
Cc1ccccc1-n1ncc2c1CC(C)(C)CC2NC(=O)c1ccncc1 (stereo not drawn),i,i,i,i,i
Cc1c(CCC(=O)N2CCC[C@H]2C(=O)O)c(=O)oc2c(C)c3oc4c(c3cc12)CCCC4,i,7.23,i,i,i
Cc1ccccc1C(=O)NNC(=O)C1CCN(c2ncccn2)CC1,i,i,i,i,i
Cc1c(NC(=O)c2cc(-c3cccs3)nc3ccccc23)c(=O)n(-c2ccccc2)n1C,i,i,i,i,i
CCN(CC)CCN1c2ccccc2Sc2ccc3ccccc3c21,-7.5,i,i,i,i
CCOC(=O)C1C(=O)C=C(c2ccc(Br)cc2)CC1c1ccco1 (stereo not drawn),i,i,i,i,-5.7
CC1(C)Oc2ccc(C(=O)NN)cc2NC1=O,i,i,i,i,i
CC[C@H](C)[C@@H]1NC(=O)c2cc([N+](=O)[O-])cc(I)c2SC[C@@H](C(N)=O)NC(=O)[C@H](CCCCN)NC1=O,nt,i,nt,i,-6.6
Cc1nn(-c2ccccc2)c(Cl)c1C(=O)N1CCN(c2ncnc3c2cnn3-c2ccccc2)CC1,i,i,i,i,-7.65
CCCCCCCCNC(=O)c1ccc(C)cc1,i,i,i,32,i
CC(C)n1cnnc1SCC(=O)Nc1cccc(S(=O)(=O)N(C)c2ccccc2)c1,i,i,i,i,i
CC(C)CC1(C)N=C(c2ccccc2)C(=S)N1 (stereo not drawn),i,i,i,i,i
Cc1cc(C)nc(OC(=O)c2ccc(Cl)cc2Cl)n1,-7.31,i,i,i,i
COc1cccc(C(=O)Oc2ccc3ccc(=O)oc3c2)c1,i,i,i,i,i
Cc1ccc(-c2nc(N)s[n+]2-c2ccccc2)cc1,-9.8,i,i,i,i
CN(C)CC/C=C1\c2cc(F)ccc2CSc2ccccc21,-8.8,i,i,i,i
Cc1cccc(C)c1-n1cccc1/C=C1\SC(=S)N(c2cccc(C(=O)O)c2)C1=O,-7.6,i,i,i,i
Cc1ccccc1S(=O)(=O)Cc1ccc(C(=O)N2CCN(c3cccc(C)c3C)CC2)o1,-7.2,i,i,i,i
CCOC(=O)c1c(C)[nH]c(C(=O)N2CCCC(C(=O)c3cccc(OC)c3)C2)c1C (stereo not drawn),i,i,i,i,i
CCCCC(=O)N/N=C(\C)c1cccc(NC(=O)C2CC2)c1,i,i,i,i,-5.6
C(#Cc1ccccc1)C[N+]1(CC#Cc2ccccc2)CCCCC1,-8.6,i,i,i,i
COc1ccc(-c2nnc(SCc3ccccn3)n2C)cc1,i,i,i,i,i
CCN1CCCC1CNC(=O)CCNC(=O)c1cc(OC)c(OC)c(OC)c1 (stereo not drawn),i,i,i,i,-6.5
